DNA FID counter – fluorescent intercalator displacement, NS3 helicase counter-screen | AID 1845 | actives 0.17% (n = 290,000) | inhibition, % at 7.9 µM | DNA fluorescent intercalator displacement, fluorescence; in the data active = inhibition above about 37%;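 note: 0% = vehicle and 100% = reference compound; higher means more ethidium bromide displaced from hairpin DNA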
NS3 helicase inh – blocks Hepatitis C virus NS3 helicase unwinding; inhibition, % at 10.9 µM; NS3 helicase DNA unwinding, Cy5 molecular beacon fluorescence; actives 0.56% (n = 290,000);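 active = inhibition above the mean of all tested compounds plus 3 SD, set per campaign, cut at about 35% in these data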;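 note: 0% = DMSO wells and 100% = thioflavine S control wells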
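test system = hepatitis C virus NS3 helicase domain fragment enzyme | reagent = annealed dual-labelled DNA beacon duplex, ATP-started | times = 1 h at 25 °C | detection = Cy5 fluorescence, 0 and 60 min reads | read-out basis = percent inhibition from t60/t0 fluorescence ratio | control set = DMSO and thioflavine S | replication = one well per compound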
EBNA-1 inh – blocks EBNA-1 binding to DNA; EBNA-1 DNA binding, fluorescence polarization; inhibition, % at 14.8 µM; actives 0.34% (n = 300,000); AID 1950; in the data active = inhibition above about 28%
ZTA counter – blocks Epstein-Barr virus ZTA, an EBNA-1 counter-screen | actives 0.15% (n = 320,000) | inhibition, % at 11 µM | AID 2234 | P03206 | ZTA-DNA binding, fluorescence polarization; in the data active = inhibition above about 33%
Target sequence (P03206 whole entry, looked up): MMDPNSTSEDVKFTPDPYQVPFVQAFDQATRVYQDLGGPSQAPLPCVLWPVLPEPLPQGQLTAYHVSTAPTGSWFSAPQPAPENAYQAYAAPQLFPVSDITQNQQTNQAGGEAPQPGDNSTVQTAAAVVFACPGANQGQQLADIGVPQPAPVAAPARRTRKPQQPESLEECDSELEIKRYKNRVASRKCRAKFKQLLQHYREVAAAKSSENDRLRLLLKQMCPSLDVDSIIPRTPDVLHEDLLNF
FGF22 binding – FGF22 (human) thermal shift binding; recombinant FGF22 thermal shift, SYPRO orange fluorescence; percent of sucrose octasulfate shift, DMSO zero; activity (Tm shift, normalised), % at 9.99 µM; actives 1.5% (n = 340,000);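 active = mean Tm shift, scaled 0 neutral to 100 positive control, at about 1.3% or above, every replicate too, limit read from the data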
Target sequence (Q9HCT0 whole entry, looked up): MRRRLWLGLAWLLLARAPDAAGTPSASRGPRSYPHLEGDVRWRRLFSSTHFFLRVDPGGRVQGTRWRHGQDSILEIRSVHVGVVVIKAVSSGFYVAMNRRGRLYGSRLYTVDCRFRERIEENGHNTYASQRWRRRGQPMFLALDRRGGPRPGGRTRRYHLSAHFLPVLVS
NR3A LBD binder – modulates the human NR3A ligand-binding domain; actives 2.5% (n = 340,000); AID 1259313; NR3A LBD differential scanning fluorimetry, Tm shift; 0% = protein alone, 100% = glycine-bound protein; Tm shift relative to glycine control, % at 25 µM;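 active = melting temperature shift of at least 10% of the positive control shift, at one fixed dose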
An asterisk follows results filed as active; · = no result given. This is a sample that favours compounds with a hit; in the whole collection about 3.6% have one here.

SMILES	DNA FID counter	NS3 helicase inh	EBNA-1 inh	ZTA counter	FGF22 binding	NR3A LBD binder
O=C(CN1CCOCC1)NCC[C@H]1CC[C@@H](NS(=O)(=O)c2ccc(Cl)cc2)[C@@H](CO)O1	·	·	·	·	0	·
CN(C)C(=O)C[C@H]1C=C[C@H](NS(=O)(=O)c2ccccc2)[C@H](CO)O1	·	·	·	·	0	·
COC(=O)c1ccc(NC(=O)Nc2ccc([N+](=O)[O-])cc2)cc1	21	11	0	7	0	34*
CCSc1nsc(NC(=O)Nc2ccccc2F)n1	-6	5	-1	18	0	-2
COc1ccc(C)cc1Nc1nc(N)c2cc(OC)c(OC)cc2n1	23	-83	-6	-5	·	0
O=C(Nc1cccc(Cl)c1)c1ccc(S(=O)(=O)NCC2CCCO2)cc1 (stereo not given)	-14	-6	10	2	0	21*
COC(=O)C1=C(C)OC(N)=C(C#N)C1c1cccnc1 (stereo not given)	1	3	2	5	·	1
O=C(Nc1cc(S(=O)(=O)N2CCOCC2)ccc1N1CCOCC1)c1ccc(S(=O)(=O)N2CCCCC2)cc1	-47	-9	-11	-5	0	-2
Cc1ccc(S(=O)(=O)N(C)C[C@H]2Oc3ccc(NS(C)(=O)=O)cc3CC(=O)N([C@@H](C)CO)C[C@@H]2C)cc1	·	·	·	·	0	·
COc1ccc(C(=O)CSc2nc3nc(C)cc(C)c3c(=O)[nH]2)cc1OC	-7	-5	·	·	·	·
O=C1S/C(=C\c2ccccn2)C(=O)N1Cc1ccccc1F	0	-3	16	15	·	13*
CCCNC(=O)N[C@@H]1CC[C@@H](CC(=O)NC2CCCCC2)O[C@@H]1CO	·	·	·	·	0	·
Cc1ccc2c(c1)c1c3n2CCN(CC(O)CNC(C)C)C3CCC1 (stereo not given)	45*	-29	-10	-15	-1	1
CN1C(=O)c2cc(NC(=O)c3ccc(F)c(F)c3)ccc2OC[C@H]2O[C@@H](CC(=O)N[C@@H]3CCN(Cc4ccccc4)C3)CC[C@H]21	·	·	·	·	0	·
COCc1[nH]nc2c1C(c1ccc(F)cc1)N(c1ccccc1)C2=O (stereo not given)	·	·	·	·	42	·
O=C(NC(NC(=S)Nc1ccccc1Cl)C(Cl)(Cl)Cl)c1cccc(Cl)c1 (stereo not given)	1	8	5	-1	·	13*
O=C(NCc1ccc2c(c1)OCO2)C(=O)NCC1OCCCN1S(=O)(=O)c1cc(F)ccc1F (stereo not given)	-32	4	7	-3	0	13*
CCOc1cc(/C=N/NC(=O)c2nnn(-c3nonc3N)c2C)ccc1OCc1ccc(C)cc1	·	·	·	·	0	·
O=S(=O)(Nc1nc2ccccc2nc1N1CCc2ccccc2C1)c1ccc(Br)cc1	-1	5	5	21	·	10*
O=C(O)COc1ccc(/C=C/c2ccc3cccc([N+](=O)[O-])c3n2)cc1	-27	14	4	1	0	18*
CN(C)S(=O)(=O)c1cc(NC(=O)COC(=O)Cc2ccc(Br)cc2)ccc1Cl	-8	-11	5	8	·	15*
O=S1(=O)N=C(Nc2ccc(O)cc2)c2ccccc21	3	-8	-3	6	0	19*
CCCc1cn(CC[C@@H]2CC[C@H](NC(=O)Nc3ccccc3F)[C@H](CO)O2)nn1	·	·	·	·	0	·
O=C(CN1CCOCC1)NCC[C@H]1CC[C@@H](NS(=O)(=O)c2ccc(F)cc2)[C@H](CO)O1	·	·	·	·	0	·
Cc1ccc(N=Nc2ccc(O)cc2)c(Br)c1	16	-8	-10	-8	·	13*
CCCNC(=O)N(C)C[C@H]1Oc2ncc(-c3ccccc3)cc2C(=O)N([C@@H](C)CO)C[C@@H]1C	·	·	·	·	0	·
O=C(Nc1ccc(F)cc1)Nc1ccc(S(=O)(=O)N2CCCC2)cc1	·	·	·	-1	0	28*
Cc1ccc(Oc2ncccc2/C=N/OCc2ccc(Cl)cc2Cl)cc1	-3	3	0	-3	·	14*
O=C(NC1=NCCS1)c1ccc(Cl)c(S(=O)(=O)N2CCCCC2)c1	-17	1	13	9	·	-1

Compound activity as filed in PubChem.
